Reference: ChEMBL document CHEMBL4765449, “Synthesis, biological evaluation and toxicity of novel tetrandrine analogues” (Eur J Med Chem, 2020)
The source made the active and inactive calls.

What was measured:
[1] = system: CCRF-CEM; assay: Antiproliferative activity against vincristine-resistant human CEM cells assessed as reduction in cell viability measured after 48 hrs by Celltiter-blue cell viability assay; assay type: functional, cell-based
Procedure, shortened: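 VCR-R CEM cells (RPMI 1640, 10% FCS), 0.02 × 10^6 per well, rested 4 h (metabolic activity at this point taken as zero value), then exposed to compounds for 48 h; CellTiter-Blue added 2 h before end, fluorescence at 590 nm. IC50 by nonlinear regression; single-concentration proliferation read at 10 μM.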

[2] = system: HepaRG; assay: Cytotoxicity against human HepaRG cells assessed as reduction in cell viability at 10 uM measured after 24 hrs by Celltiter-blue cell viability assay; assay type: cell-based
Procedure, shortened: (§1)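 Differentiated HepaRG cells (Maintenance/Metabolism medium) exposed 24 h to 10 or 20 μM compound; viability by CellTiter-Blue, normalized to vehicle control. Means ± SEM of three independent experiments.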

[3] = system: HepaRG; assay: Cytotoxicity against human HepaRG cells assessed as reduction in cell viability at 20 uM measured after 24 hrs by Celltiter-blue cell viability assay; assay type: cell-based; procedure, shortened: as §1
[4] = system: HepG2; assay: Inhibition of AKT phosphorylation at Ser473 residue in human HepG2 cells at 5 uM measured after 24 hrs by Western blot analysis; assay type: cell-based
Procedure, shortened: (§2)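 HepG2, 0.5 × 10^6 per well, adhered overnight, then DMSO or 5 μM compound; RIPA lysates immunoblotted by SDS-PAGE/PVDF with chemiluminescent detection.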

[5] = system: CCRF-CEM; assay: Induction of apoptosis in vincristine-resistant human CEM cells assessed as increase in PARP cleavage at 5 uM measured after 24 hrs by Western blot analysis; assay type: functional, cell-based
Procedure, shortened: (§3)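 VCR-R CEM cells, 2 × 10^6 per well, seeded 4 h before 5 μM compound or DMSO for 24 h; RIPA lysis, SDS-PAGE, PVDF blotting, chemiluminescence. Probed for p-Akt (Ser473), total Akt, PARP, Bcl-xL, Mcl-1; stain-free total protein as loading control.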

[6] = system: CEM; assay: Inhibition of P-gp in vincristine-resistant human CEM cells at 0.1 to 1 uM using calcein-AM as substrate preincubated for 30 mins followed by compound washout and subsequent substrate addition measured after 60 mins by flow cytometric analysis; assay type: cell-based; conditions: dose 0.1-1 µM
[7] = system: CCRF-CEM; assay: Effect on MCL1 expression in vincristine-resistant human CEM cells at 5 uM measured after 24 hrs by Western blot analysis; assay type: functional, cell-based; procedure, shortened: as §3
[8] = system: CCRF-CEM; assay: Induction of mitochondrial membrane disruption in vincristine-resistant human CEM cells at 5 uM measured after 24 hrs by JC-1 dye based flow cytometric analysis; assay type: functional, cell-based
Procedure, shortened: (§4)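 Cells (HepG2 adhered overnight; VCR-R CEM seeded 4 h before) treated with DMSO or 5 μM for 24 h; JC-1 (1 μg/mL) 1 h before harvest, PBS wash, flow cytometry; green shift read as loss of ΔΨm. CCCP (100 μM, 1 h) positive control; elacridar (5 μM) present for CEM staining.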

[9] = system: HepG2; assay: Cytotoxicity against human HepG2 cells overexpressing EGFP-CYP3A4 assessed as reduction in cell viability at 15 uM measured after 24 hrs by propidium iodide staining based flow cytometry; assay type: functional
Procedure, shortened: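 HepG2 stably transfected (G418 0.5 mg/mL, four weeks; plasmid confirmed by PCR) with pcDNA3-CYP3A4-EGFP or empty vector, 0.1 × 10^6 per well, adhered overnight; 15 μM compound 24 h. Propidium iodide staining and flow cytometry; specific cell death relative to control. Three independent experiments.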

[10] = system: HepG2; assay: Induction of apoptosis in human HepG2 cells assessed as increase in PARP cleavage at 5 uM measured after 24 hrs by Western blot analysis; assay type: functional, cell-based; procedure, shortened: as §2
[11] = system: CEM; assay: Effect on AKT phosphorylation at Ser473 residue in vincristine-resistant human CEM cells at 5 uM measured after 24 hrs by Western blot analysis; assay type: cell-based; procedure, shortened: as §3
[12] = system: CEM; assay: Inhibition of P-gp in vincristine-resistant human CEM cells assessed as potentiation of vincristine-induced apoptosis 1 uM measured after 48 hrs by propidium iodide staining based flow cytometry; assay type: cell-based
Procedure, shortened: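 VCR-R CEM, 0.125 × 10^6 per well, rested 4 h, then incubated 48 h with increasing vincristine with or without 1 μM compound; apoptosis by propidium iodide staining and flow cytometry. Three independent experiments.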

[13] = system: CCRF-CEM; assay: Effect on Bcl-XL expression in vincristine-resistant human CEM cells at 5 uM measured after 24 hrs by Western blot analysis; assay type: functional, cell-based; procedure, shortened: as §3
[14] = system: HepG2; assay: Induction of mitochondrial membrane disruption in human HepG2 cells at 5 uM measured after 24 hrs by JC-1 dye based flow cytometric analysis; assay type: functional, cell-based; procedure, shortened: as §4
[15] = system: CCRF-CEM; assay: Effect on P-gp expression in vincristine-resistant human CEM cells at 1 uM measured after 1.5 hrs by immunostaining based flow cytometry; assay type: functional, cell-based
Procedure, shortened: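 VCR-R CEM, 2 × 10^4 cells, 1 μM compound 1.5 h at 37 °C; washed in ice-cold 1% BSA/PBS, stained 30 min at 4 °C in dark with FITC anti-human P-gp, isotype control for background; flow cytometry, gMFI normalized to DMSO. Three independent experiments.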

[16] = system: HepG2; assay: Induction of apoptosis in human HepG2 cells assessed as reduction in Mcl-1 expression at 5 uM measured after 24 hrs by Western blot analysis; assay type: functional, cell-based; procedure, shortened: as §2
[17] = system: HepG2; assay: Induction of apoptosis in human HepG2 cells assessed as reduction in Bcl-xl expression at 5 uM measured after 24 hrs by Western blot analysis; assay type: functional, cell-based; procedure, shortened: as §2

COc1cc2c3cc1Oc1c(OC)c(OC)cc4c1C(Cc1ccc(Cl)c(c1)Oc1ccc(cc1)CC3N(C)CC2)N(C)CC4 (mixture of isomers)
4.8 µM: IC50 [1]
Toxic: Activity [2] | Activity [3]

COc1cc2c3cc1Oc1c(OC)c(OC)cc4c1C(Cc1ccc(OC(F)(F)F)c(c1)Oc1ccc(cc1)CC3N(C)CC2)N(C)CC4 (racemic; form 2)
active: inhibition [4] | Activity [5] | inhibition [6] | Activity [8] | Activity [9] | inhibition [12]
inactive: Activity [7] | Activity [10] | Activity [11] | Activity [13] | Activity [14] | Activity [15]

COc1cc2c3cc1Oc1c(OC)c(OC)cc4c1C(Cc1cc(cs1)Oc1ccc(cc1)CC3N(C)CC2)N(C)CC4 (racemic; form 1)
active: inhibition [4] | inhibition [6] | Activity [8] | Activity [9] | Activity [16] | inhibition [12] | Activity [17]
inactive: Activity [7] | Activity [10] | Activity [11] | Activity [13] | Activity [14] | Activity [15]
